Data taken from ChEMBL document CHEMBL1155270, “Modifications at the C-terminus to improve pyrrole-imidazole polyamide activity in cell culture” (J Med Chem, 2009).
Each block holds one compound with its values, some of them ahead of it. Calls of active or inactive are those of the source. The rule behind the calls is not given here.

How the values were obtained:
LNCaP [1] = test: Inhibition of desferrioxamine-induced VEGF mRNA expression in human LNCAP cells at 1 to 2 uM by quantitative RT-PCR analysis; assay type: functional, cell-based
U-251 [2] = test: Inhibition of desferrioxamine-induced VEGF mRNA expression in human U251 cells at 0.02 to 0.2 uM by quantitative RT-PCR analysis; assay type: functional, cell-based
Procedure, shortened: (§1)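 In U251 cells, induced VEGF mRNA was quantified by real-time RT-PCR after polyamide at 1, 0.2 and 0.02 μM, with DMSO ≤0.1%. Values were normalized to untreated induced cells; uninduced and DMSO-vehicle controls were run alongside.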

Nucleic Acid [3] = test: Binding affinity to 14mer DNA assessed as change in melting temperature by spectrophotometry; assay type: nucleic-acid assay
Procedure, shortened: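 Thermal melting of 14-mer oligonucleotide duplexes (HRE or ARE sequence) with and without polyamide, read by UV spectrophotometry in 1 cm quartz cuvettes with a thermostatted holder. Buffer was 10 mM sodium cacodylate, 10 mM KCl, 10 mM MgCl2, 5 mM CaCl2, pH 7.0. ΔTm is taken relative to the free duplex.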

Nucleic Acid [4] = test: Binding affinity to 5'-GTGCATACGTGGGC-3' sequence of DNA assessed as change in melting temperature by spectrophotometry; assay type: nucleic-acid assay
LNCaP [5] = test: Inhibition of desferrioxamine-induced VEGF mRNA expression in human LNCAP cells at 10 uM by quantitative RT-PCR analysis; assay type: functional
Procedure, shortened: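 DFO-induced VEGF mRNA was measured in LNCaP cells by quantitative real-time RT-PCR, following the LNCaP PSA protocol but with non-charcoal-stripped FBS. Polyamide doses were 10, 2 and 0.2 μM, with DMSO ≤0.1%. Levels were normalized to untreated induced cells; untreated uninduced and DMSO controls were included.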

U-251 [6] = test: Inhibition of desferrioxamine-induced VEGF mRNA expression in human U251 cells at 1 uM by quantitative RT-PCR analysis; assay type: functional; procedure, shortened: as §1
LNCaP [7] = test: Cytotoxicity against human LNCAP cells assessed as cell viability at 0.01 to 30 uM after 48 hrs by WST1 assay; assay type: functional
Procedure, shortened: (§2)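 LNCaP cells were seeded at 10-15 × 10^2 per well and allowed to settle 48 h before polyamide was added as 2× media solutions (DMSO <0.1%). After 48 h exposure, media was replaced and cells recovered 24 h. WST-1 was added for 30 min and A450 read. Wells were corrected for media-only background and normalized to untreated controls.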

LNCaP [8] = test: Cytotoxicity against human LNCAP cells at 0.01 to 30 uM after 48 hrs by WST1 assay; assay type: functional, cell-based; procedure, shortened: as §2
LNCaP [9] = test: Inhibition of dihydrotestosterone-induced prostate specific antigen expression in human LNCAP cells at 0.1 to 5 uM by quantitative RT-PCR analysis; assay type: functional, cell-based
Procedure, shortened: (§3)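 LNCaP cells were induced with 1 nM DHT and PSA mRNA measured by quantitative real-time RT-PCR. Oxime-linked polyamides were given at 5, 1 and 0.1 μM, and unconjugated controls at 5 μM, with DMSO ≤0.1%. Expression was normalized to untreated DHT-induced cells; uninduced and DMSO controls were included.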

LNCaP [10] = test: Cytotoxicity against human LNCAP cells at 5 uM after 48 hrs by WST1 assay; assay type: functional, cell-based
LNCaP [11] = test: Inhibition of dihydrotestosterone-induced prostate specific antigen expression in human LNCAP cells at 5 uM by quantitative RT-PCR analysis; assay type: functional; procedure, shortened: as §3
LNCaP [12] = test: Cytotoxicity against human LNCAP cells after 48 hrs by WST1 assay; assay type: functional, cell-based; procedure, shortened: as §2
Nucleic Acid [13] = test: Binding affinity to 5'-TTGCAGAACAGCAA-3' sequence of DNA assessed as change in melting temperature by spectrophotometry; assay type: nucleic-acid assay
U-251 [14] = test: Cytotoxicity against human U251 cells at 0.002 to 10 uM after 48 hrs by WST1 assay; assay type: functional, cell-based
Procedure, shortened: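 U251 cells were plated at 10-15 × 10^2 per well. After 24 h, polyamide was added in 2× media, with a 10–0.002 μM range for the core-less oxime controls. Cells were treated 48 h, then given fresh media for 24 h recovery. WST-1 was read at 450 nm after 30 min, with background correction and normalization to untreated wells.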

LNCaP [15] = test: Cytotoxicity against human LNCAP cells at 0.02 to 50 uM after 48 hrs by WST1 assay; assay type: functional, cell-based; procedure, shortened: as §2
U-251 [16] = test: Cytotoxicity against human U251 cells after 48 hrs by WST1 assay; details: U-251, 48 h
LNCaP [17] = test: Inhibition of dihydrotestosterone-induced prostate specific antigen expression in human LNCAP cells by quantitative RT-PCR analysis; assay type: functional, cell-based
Procedure, shortened: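 For gene-regulation IC50, DHT (1 nM)-induced LNCaP cells were dosed across 30–0.1 μM or 10–0.03 μM. PSA mRNA was quantified by real-time RT-PCR and normalized to induced untreated cells. Isotherms from three independent experiments were fitted with a modified Hill equation.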

U-251 [18] = test: Selectivity ratio of inhibition of desferrioxamine-induced VEGF mRNA expression in human LNCAP cells to inhibition of desferrioxamine-induced VEGF mRNA expression in human U251 cells; assay type: functional
LNCaP [19] = test: Inhibition of expression in human LNCAP cells at 5 uM by quantitative RT-PCR analysis
LNCaP [20] = test: Selectivity ratio of IC50 for human LNCAP cells to IC50 for inhibition of dihydrotestosterone-induced prostate specific antigen expression in human LNCAP cells; assay type: functional
Procedure, shortened: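 Ratio of WST-1 growth-inhibition IC50 (48 h exposure, 24 h recovery, LNCaP) to PSA gene-regulation IC50. The gene-regulation IC50 came from Hill-fitted RT-PCR isotherms in 1 nM DHT-induced LNCaP cells, three independent experiments.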

LNCaP [21] = test: Inhibition of dihydrotestosterone-induced prostate specific antigen expression in human LNCAP cells at 1 uM by quantitative RT-PCR analysis; assay type: functional, cell-based; procedure, shortened: as §3

ΔTm (Nucleic Acid [3]): 0.8 °C
SMILES: Cn1cc(NC(=O)c2cc(NC(=O)c3cc(NC(=O)c4nc(NC(=O)[C@H](N)CCNC(=O)c5nc(NC(=O)c6cc(NC(=O)c7nc(NC(=O)c8nccn8C)cn7C)cn6C)cn5C)cn4C)cn3C)cn2C)cc1C(=O)NCCCO/N=C\c1cccc(C(=O)O)c1
inhibition (LNCaP [1]): Active
inhibition (U-251 [2]): Active

ΔTm (Nucleic Acid [4]): 11.4 °C
SMILES: Cn1cc(NC(=O)c2cc(NC(=O)c3nc(NC(=O)c4cc(NC(=O)[C@H](N)CCNC(=O)c5nc(NC(=O)c6cc(NC(=O)c7cc(NC(=O)c8sccc8Cl)cn7C)cn6C)cn5C)cn4C)cn3C)cn2C)cc1C(=O)NCCCO/N=C\c1cccc(C(=O)O)c1
inhibition at 10 µM (LNCaP [5]): 80%
inhibition (U-251 [2]): Active
inhibition at 1 µM (U-251 [6]): 60%

ΔTm (Nucleic Acid [3]): 2.6 °C
SMILES: Cn1cc(NC(=O)c2cc(NC(=O)c3nc(NC(=O)c4cc(NC(=O)[C@H](N)CCNC(=O)c5nc(NC(=O)c6cc(NC(=O)c7cc(NC(=O)c8nccn8C)cn7C)cn6C)cn5C)cn4C)cn3C)cn2C)cc1C(=O)NCCCO/N=C\c1cccc(C(=O)O)c1
Activity (LNCaP [7]): <50%
Activity (LNCaP [8]): inactive
inhibition (LNCaP [9]): Active

ΔTm (Nucleic Acid [13]): 12.5 °C
SMILES: Cn1cc(NC(=O)c2cc(NC(=O)c3cc(NC(=O)c4nc(NC(=O)[C@H](N)CCNC(=O)c5cc(NC(=O)c6cc(NC(=O)c7cc(NC(=O)c8nccn8C)cn7C)cn6C)cn5C)cn4C)cn3C)cn2C)cc1C(=O)NCCCO/N=C\c1cccc(F)c1
Activity (LNCaP [10]): Active
inhibition (LNCaP [11]): Active
IC50 (LNCaP [12]): 0.6 µM

ΔTm (Nucleic Acid [4]): 9.4 °C
SMILES: Cn1cc(NC(=O)c2cc(NC(=O)c3nc(NC(=O)c4cc(NC(=O)[C@H](N)CCNC(=O)c5nc(NC(=O)c6cc(NC(=O)c7cc(NC(=O)c8sccc8Cl)cn7C)cn6C)cn5C)cn4C)cn3C)cn2C)cc1C(=O)NCCCO/N=C\c1cccc(F)c1
inhibition at 10 µM (LNCaP [5]): 80%
inhibition (U-251 [2]): Active
inhibition at 1 µM (U-251 [6]): 60%

ΔTm (Nucleic Acid [3]): 0.8 °C
SMILES: Cn1cc(NC(=O)c2cc(NC(=O)c3cc(NC(=O)c4nc(NC(=O)[C@H](N)CCNC(=O)c5nc(NC(=O)c6cc(NC(=O)c7nc(NC(=O)c8nccn8C)cn7C)cn6C)cn5C)cn4C)cn3C)cn2C)cc1C(=O)NCCCO/N=C\c1ccc(F)cc1
inhibition (LNCaP [1]): Active
inhibition (U-251 [2]): Active

ΔTm (Nucleic Acid [3]): 0.9 °C
SMILES: Cn1cc(NC(=O)c2cc(NC(=O)c3cc(NC(=O)c4nc(NC(=O)[C@H](N)CCNC(=O)c5nc(NC(=O)c6cc(NC(=O)c7nc(NC(=O)c8nccn8C)cn7C)cn6C)cn5C)cn4C)cn3C)cn2C)cc1C(=O)NCCCO/N=C\c1cccc(F)c1
inhibition (LNCaP [1]): Active
inhibition (U-251 [2]): Active

SMILES: CC(=O)NCCCO/N=C\c1cccc(C(=O)O)c1
Activity (U-251 [14]): inactive
IC50 (LNCaP [12]): > 50 µM
Activity (LNCaP [15]): inactive
IC50 (U-251 [16]): > 10 µM

IC50 (LNCaP [17]): 6 µM
ΔTm (Nucleic Acid [13]): 14.2 °C
SMILES: CN(CCCNC(=O)c1cccc(C(=O)O)c1)CCCNC(=O)c1cc(NC(=O)c2cc(NC(=O)c3cc(NC(=O)c4nc(NC(=O)[C@H](N)CCNC(=O)c5cc(NC(=O)c6cc(NC(=O)c7cc(NC(=O)c8nccn8C)cn7C)cn6C)cn5C)cn4C)cn3C)cn2C)cn1C
Ratio (U-251 [18]): 10
IC50 (LNCaP [12]): > 30 µM
inhibition (LNCaP [19]): Active
Activity (LNCaP [7]): <50%
Ratio IC50 (LNCaP [20]): >=5

ΔTm (Nucleic Acid [3]): 4 °C
SMILES: Cn1cc(NC(=O)c2cc(NC(=O)c3nc(NC(=O)c4cc(NC(=O)[C@H](N)CCNC(=O)c5nc(NC(=O)c6cc(NC(=O)c7cc(NC(=O)c8nccn8C)cn7C)cn6C)cn5C)cn4C)cn3C)cn2C)cc1C(=O)NCCCO/N=C\c1cccc(F)c1
IC50 (LNCaP [12]): ≥ 30 µM
Activity (LNCaP [7]): <50%
inhibition (LNCaP [9]): Active

IC50 (LNCaP [17]): 0.3 µM
ΔTm (Nucleic Acid [13]): 11.5 °C
SMILES: Cn1cc(NC(=O)c2cc(NC(=O)c3cc(NC(=O)c4nc(NC(=O)[C@H](N)CCNC(=O)c5cc(NC(=O)c6cc(NC(=O)c7cc(NC(=O)c8nccn8C)cn7C)cn6C)cn5C)cn4C)cn3C)cn2C)cc1C(=O)NCCCO/N=C\c1cccc(C(=O)O)c1
inhibition (LNCaP [21]): Active
Activity (LNCaP [10]): Active
inhibition (LNCaP [11]): Active
IC50 (LNCaP [12]): 1.7 µM
Ratio IC50 (LNCaP [20]): 6.1

SMILES: CC(=O)NCCCO/N=C\c1ccc(F)cc1
Activity (U-251 [14]): inactive
IC50 (LNCaP [12]): > 50 µM
Activity (LNCaP [15]): inactive
IC50 (U-251 [16]): > 10 µM

ΔTm (Nucleic Acid [3]): 3.4 °C
SMILES: Cn1cc(NC(=O)c2cc(NC(=O)c3nc(NC(=O)c4cc(NC(=O)[C@H](N)CCNC(=O)c5nc(NC(=O)c6cc(NC(=O)c7cc(NC(=O)c8nccn8C)cn7C)cn6C)cn5C)cn4C)cn3C)cn2C)cc1C(=O)NCCCO/N=C\c1ccc(F)cc1
IC50 (LNCaP [12]): ≥ 30 µM
Activity (LNCaP [7]): <50%
inhibition (LNCaP [9]): Active

ΔTm (Nucleic Acid [4]): 10.5 °C
SMILES: Cn1cc(NC(=O)c2cc(NC(=O)c3nc(NC(=O)c4cc(NC(=O)[C@H](N)CCNC(=O)c5nc(NC(=O)c6cc(NC(=O)c7cc(NC(=O)c8sccc8Cl)cn7C)cn6C)cn5C)cn4C)cn3C)cn2C)cc1C(=O)NCCCO/N=C\c1ccc(F)cc1
inhibition at 10 µM (LNCaP [5]): 80%
inhibition (U-251 [2]): Active
inhibition at 1 µM (U-251 [6]): 60%

SMILES: NCCCO/N=C\c1cccc(C(=O)O)c1
Activity (U-251 [14]): inactive
IC50 (LNCaP [12]): > 50 µM
Activity (LNCaP [15]): inactive
IC50 (U-251 [16]): > 10 µM

IC50 (LNCaP [17]): 0.6 µM
ΔTm (Nucleic Acid [3]): 13.1 °C
SMILES: Cn1cc(NC(=O)c2cc(NC(=O)c3cc(NC(=O)c4nc(NC(=O)[C@H](N)CCNC(=O)c5cc(NC(=O)c6cc(NC(=O)c7cc(NC(=O)c8nccn8C)cn7C)cn6C)cn5C)cn4C)cn3C)cn2C)cc1C(=O)NCCCO/N=C\c1ccc(F)cc1
inhibition (LNCaP [21]): Active
Activity (LNCaP [10]): Active
inhibition (LNCaP [11]): Active
IC50 (LNCaP [12]): 0.4 µM
Ratio IC50 (LNCaP [20]): 0.7
